Assay outcomes: PubChem, several laboratories
T cruzi inh: T. cruzi replication inhibition; T. cruzi beta-gal in NIH3T3, luminescence, 90 h; inhibition, % (no concentration beside the values); 1.4% of 300,000 active; AID 1885;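 active = mean inhibition across valid replicates above about 55%, limit read from the data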;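 also: signal also drops with host cell toxicity which is not excluded here; 0% = plate median of DMSO wells and 100% = zero luminescence signal; higher percent means less beta-gal luminescence so fewer parasites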
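Assay system: NIH/3T3 fibroblasts plus reporter T. cruzi. Amount: NIH/3T3 cells, 5,000 per well. Buffer or medium: DMEM, 2% fetal bovine serum. Doses: compound pinned at 50 nL/well, DMSO. Schedule: ≥90 h infection period, 3 h prior cell attachment. Signal: luminescent β-galactosidase signal after 60 min lysis. Read-out: parasite load inhibition, %.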
AI-2 QS modul: Vibrio harveyi AI-2 quorum sensing modulation | Vibrio harveyi JMH597 AI-2 luminescence/OD600 ratio, 9 h; stronger effect = lower value; strain lacks LuxN and CqsS sensors; 0 = neutral-control median | activity change, % at 7.5 µM | 0.4% of 300,000 active | AID 2094; in the data active = activity change below about -75%, passing the limit was not always enough;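 also: luminescence divided by OD600 gain over 9 h not by final OD600 alone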
pCIP destab: compounds decreasing mouse p/CIP protein stability | Q05BA5 | F442A p/CIP-EGFP cells, EGFP fluorescence, 16 h | decrease of EGFP signal, % at 10 µM | 0.01% of 290,000 active | AID 1984;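 active = EGFP signal decrease of at least 30% at 10 µM or well 3 SD below plate mean, unless failing retest; inactive = the rest, including hits failing retest or dose response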
UBC13 polyUb: human UBC13 polyubiquitination inhibition | inhibition, % at 20 µM | 0.47% of 330,000 active | AID 485273 | UBC13 polyubiquitin chain formation, TR-FRET; in the data active = inhibition above about 45%, passing the limit was not always enough
Target sequence (P61088 whole entry, looked up): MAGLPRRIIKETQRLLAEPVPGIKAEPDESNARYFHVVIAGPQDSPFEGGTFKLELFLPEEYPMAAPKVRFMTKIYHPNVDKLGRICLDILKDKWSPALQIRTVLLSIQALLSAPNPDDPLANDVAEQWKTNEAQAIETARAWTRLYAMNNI
PP1 inh: PP1-alpha (human) inhibition in PP5 counter-screen | P62136 | purified PP1alpha, OMFP fluorescence | inhibition, % at 6.7 µM | 0.9% of 320,000 active | AID 2235;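 active = inhibition above the mean inhibition of all tested compounds plus 3 SD, computed separately for each screening campaign, cut at about 15% in these data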
Target sequence (P62136 whole entry, looked up): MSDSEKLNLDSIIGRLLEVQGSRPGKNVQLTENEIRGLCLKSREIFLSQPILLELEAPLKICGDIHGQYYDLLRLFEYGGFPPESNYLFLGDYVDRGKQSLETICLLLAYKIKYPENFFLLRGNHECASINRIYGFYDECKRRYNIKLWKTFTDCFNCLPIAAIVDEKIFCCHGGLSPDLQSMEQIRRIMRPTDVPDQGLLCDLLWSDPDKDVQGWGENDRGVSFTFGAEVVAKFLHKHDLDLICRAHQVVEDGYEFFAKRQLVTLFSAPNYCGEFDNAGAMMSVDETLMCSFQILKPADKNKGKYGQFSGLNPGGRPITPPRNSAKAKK
PP1 inh confirm: confirmation of human PP1 phosphatase inhibitors | shares compounds with PP1 inh | purified PP1alpha, OMFP substrate fluorescence | inhibition, % at 6.7 µM | 52% of 1,900 active | AID 2358;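 active = mean PP1 inhibition above a set limit taken from the earlier primary screen, cut at about 15% in these data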
PP5 counter: inhibits human PP5 phosphatase in PP1 counter-screen. shares compounds with PP1 inh. purified PP5c, OMFP fluorescence. inhibition, % at 6.7 µM. 4% of 1,900 active. AID 2360;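 active = mean PP5 inhibition over triplicate wells above about 9.5% taken from the earlier PP1 screen, limit read from the data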
* hit, by the source's call; ? = inconclusive; / = no result shown. This is a sample that favours compounds with a hit; in the whole collection about 2.8% have one here.

SMILES	T cruzi inh	AI-2 QS modul	pCIP destab	UBC13 polyUb	PP1 inh	PP1 inh confirm	PP5 counter
O=C(c1ccc(Cl)c(Cl)c1)N1CCC(=O)N(C(COCc2cccc(Cl)c2)Cc2ccccc2)CC1 (stereo unspecified)	46	13	-4	0	20*	9	1
CS(=O)(=O)N1CCN(c2ccc(NC(=S)NC(=O)c3ccccc3[N+](=O)[O-])cc2)CC1	-11	17	4	-10	-1	/	/
c1ccc(-c2nccc(-c3ccc(-n4cnc5ccccc54)cc3)n2)cc1	5	23	2	12	18*	25*	0
Cc1ccccc1NC(=S)N(CCc1c(C)[nH]c2ccc(F)cc12)Cc1cccnc1	51	34	-16	6	1	/	/
COc1ccc(C2CC(c3ccc(OC)cc3)n3nc(NC(=O)c4cccs4)nc3N2)cc1 (stereo unspecified)	37	41	2	-13	18*	4	-4
Oc1ccccc1C(Nc1nccs1)c1ccc2cccnc2c1O (stereo unspecified)	63*	?	-4	7	23*	20*	-1
O=C(Nc1nnc(-c2ccccc2)o1)c1nc2ccccc2s1	-13	-5	5	-23	25*	28*	-8
O=[N+]([O-])c1cc(Br)c(O)c(/C=N/Nc2nnnn2-c2cccc3ccccc23)c1	-11	11	-3	-29	21*	23*	-4
Cc1cccc(C)c1Nc1c(-c2ccccn2)nc2ccccn12	61*	25	-7	16	28*	5	0
CC(C)N(C(=O)COC(=O)c1cccc(N(C)C)c1)c1ccccc1	-3	-26	-21	11	5	/	/
COc1ccc(N2Cc3ccc(C(=O)N/N=C\c4ccc(O)cc4O)cc3C2)cc1	4	26	-6	20	19*	13	-3
Cc1cc(NS(=O)(=O)c2ccc(NC(=O)CCCOc3ccccc3)cc2)no1	-5	-12	-3	6	-2	/	/
CCOc1ccc(CN2CCN(CC3CC3)CC2CCO)cc1 (stereo unspecified)	8	20	-2	3	-1	/	/
O=C(Nc1ccc(N2CCN(C(=O)c3ccco3)CC2)cc1)c1ccc(Br)cc1	-1	10	-3	2	21*	39*	-2
N=c1c(C(=O)NCc2ccco2)cc2c(=O)n3ccccc3nc2n1Cc1ccc(Cl)cc1	43	21	-14	-1	18*	7	-1
COc1ccc(CC(=O)NNS(=O)(=O)c2cccc([N+](=O)[O-])c2)cc1OC	-3	15	-5	7	-1	/	/
Cc1ccc(C(C)(c2ccc(N)cc2)c2ccc(N)cc2)cc1	22	15	/	0	0	/	/
Cc1[nH]c(=O)[nH]c(=O)c1CSc1nnc(CCCCCNC(=O)OC(C)(C)C)o1	-8	4	-10	10	23*	-3	-3
Cc1ccc(C(=O)Oc2ccc(C(=O)COC(=O)C3CC(=O)N(Cc4ccco4)C3)cc2)cc1 (stereo unspecified)	-22	15	-11	0	20*	15	-3
Cc1cc(SCC(=O)N/N=C/c2ccc(O)c(O)c2O)c(C)cc1Br	28	0	0	-24	35*	33*	-1
Cc1ccc(/C=N/n2c(-c3ccc(Cl)cc3)n[nH]c2=S)s1	9	24	18	-8	20*	10	-4
CCOC(=O)c1csc(N/N=C2\CCc3ccccc32)n1	2	5	2	-2	19*	17*	-1
O=C1c2cccc3c(Cl)ccc(c23)C(=O)N1O	-31	27	-3	-24	38*	30*	-6
Cc1cc(SCC(=O)c2cccs2)n2nc(C)c(-c3ccc(Cl)cc3)c2n1	15	22	-2	-14	-4	/	/
O=C(C1=C[C@@H]2[C@H]3C(=O)N(c4ccccc4Cl)C(=O)[C@H]3[C@@H](C(=O)c3ccc(Cl)cc3)N2C=C1)c1ccccc1	-10	15	-11	-17	23*	18*	4
SMILES	T cruzi inh	AI-2 QS modul	pCIP destab	UBC13 polyUb	PP1 inh	PP1 inh confirm	PP5 counter
COCCNC(=O)COC(=O)c1ccc(OCC(=O)Nc2ccccc2OC)c(OC)c1	-4	26	1	11	3	/	/
CC1C=CCC2C(=O)N(c3cccc(C(=O)Nc4ccc(F)cc4)c3)C(=O)C12 (stereo unspecified)	-2	0	-6	3	-1	/	/
CN(C)c1ccc(C2CNC(c3ccc(Cl)c([N+](=O)[O-])c3)c3[nH]c4ccccc4c32)cc1 (stereo unspecified)	57*	-26	1	3	21*	17*	0
O=C(CCN1C(=O)c2ccccc2C1=O)Nc1ccccc1C(F)(F)F	-4	23	9	4	-3	/	/
COc1cccc(NC(=O)COC(=O)c2c(NC(C)=O)sc(C)c2C)c1	/	/	/	-17	18*	21*	3
Cc1ccc(S(=O)(=O)N2CCN(c3nc(CN4CCCC4)nc4sc(C)c(C)c34)CC2)cc1	/	/	/	18	19*	4	0
Cc1c(CCOC(=O)C23CC4CC(CC(C)(C4)C2)C3)sc[n+]1CC(=O)c1ccccc1	22	31	-1	29	20*	-7	-5
CCOc1ccc(NCc2nnc(SCC(=O)Nc3nc(-c4ccccc4)cs3)n2-c2ccccc2)cc1	11	34	8	-9	28*	15	-3
NS(=O)(=O)c1ccc(NS(=O)(=O)c2ccc(C3CNC(=O)C3)cc2)cc1 (stereo unspecified)	-8	/	-8	4	-1	/	/
CN(CC1CCCO1)S(=O)(=O)c1ccc(C(=O)Nc2nc3cc4c(cc3s2)OCO4)cc1 (stereo unspecified)	14	-3	1	-7	23*	26*	-4
NC(=O)c1nc(-c2ccccc2)c(-c2ccccc2)[nH]c1=O	-6	14	/	15	20*	16*	-4
Clc1ncc(CSc2ccccc2)s1	6	14	-6	-7	-3	/	/
O=C(O)C1C2CCC(O2)C1C(=O)Nc1cccc(F)c1 (stereo unspecified)	0	18	10	6	55*	10	17*
CCOC(=O)c1cn(Cc2ccccc2)c(C(=O)OC(C)(C)C)c1O	-1	9	/	5	22*	36*	-4
c1ccc(N2CCN(c3nc(-c4ccccn4)nc4ccccc34)CC2)cc1	49	30	-10	1	64*	46*	0
O=S(=O)(c1ccc(Cl)cc1)N1CCN(Cc2ccc(O)c3ncccc23)CC1	55*	-34	-8	-26	18*	24*	-2
Oc1ccc(NC(=S)N=Nc2c(O)[nH]c3ccc(Br)cc23)cc1	-48	?	14	?	/	/	/
